≈ marks a conversion by molar mass, not a printed value. Some results are limits rather than exact numbers.

In series [1] the target is T1, Metabotropic glutamate receptor 5 (Homo sapiens, UniProt P41594). Description: Binding affinity to human mGluR5 expressed in HEK293 cell membranes expressing GLAST assessed as per mg of protein after 1 hr by scintillation counter.
Target sequence in this assay (P41594 21-1212 limits assumed): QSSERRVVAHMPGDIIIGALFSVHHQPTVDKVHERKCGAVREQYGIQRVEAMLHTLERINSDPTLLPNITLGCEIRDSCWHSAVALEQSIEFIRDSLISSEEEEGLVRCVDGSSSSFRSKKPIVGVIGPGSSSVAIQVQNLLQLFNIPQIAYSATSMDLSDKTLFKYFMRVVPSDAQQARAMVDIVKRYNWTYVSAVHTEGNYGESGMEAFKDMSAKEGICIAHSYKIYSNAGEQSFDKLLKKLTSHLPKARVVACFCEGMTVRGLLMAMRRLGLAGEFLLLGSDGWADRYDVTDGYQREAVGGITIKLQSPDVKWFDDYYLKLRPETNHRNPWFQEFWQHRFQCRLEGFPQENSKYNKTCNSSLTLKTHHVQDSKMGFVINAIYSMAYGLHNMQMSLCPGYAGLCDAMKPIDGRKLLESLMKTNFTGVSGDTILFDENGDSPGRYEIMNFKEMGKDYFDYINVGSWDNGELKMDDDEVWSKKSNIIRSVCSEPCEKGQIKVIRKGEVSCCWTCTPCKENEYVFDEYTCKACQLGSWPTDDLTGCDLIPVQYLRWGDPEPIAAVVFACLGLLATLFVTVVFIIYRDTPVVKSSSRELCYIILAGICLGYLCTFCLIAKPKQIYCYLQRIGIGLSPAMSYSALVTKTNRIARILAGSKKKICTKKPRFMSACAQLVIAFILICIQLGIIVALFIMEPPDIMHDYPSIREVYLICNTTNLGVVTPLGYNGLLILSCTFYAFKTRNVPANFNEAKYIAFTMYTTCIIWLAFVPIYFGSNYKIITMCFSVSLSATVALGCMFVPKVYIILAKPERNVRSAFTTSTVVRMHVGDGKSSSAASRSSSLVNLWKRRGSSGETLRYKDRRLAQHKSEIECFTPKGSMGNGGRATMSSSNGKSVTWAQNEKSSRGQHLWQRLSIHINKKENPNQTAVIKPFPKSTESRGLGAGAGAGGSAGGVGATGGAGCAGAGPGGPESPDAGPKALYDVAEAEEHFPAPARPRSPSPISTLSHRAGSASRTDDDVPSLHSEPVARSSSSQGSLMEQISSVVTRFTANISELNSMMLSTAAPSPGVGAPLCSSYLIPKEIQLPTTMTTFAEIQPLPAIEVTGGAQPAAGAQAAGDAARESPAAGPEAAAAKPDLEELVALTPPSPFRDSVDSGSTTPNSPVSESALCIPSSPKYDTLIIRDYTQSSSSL
Series [2] addresses T1, Metabotropic glutamate receptor 5. Description: Negative allosteric modulation of human recombinant mGluR5 expressed in HEK293 cells expressing GLAST assessed as inhibition of DHPG-induced intracellular Ca2+ level after 30 mins by FLIPR assay.
Target sequence in this assay (P41594 whole entry): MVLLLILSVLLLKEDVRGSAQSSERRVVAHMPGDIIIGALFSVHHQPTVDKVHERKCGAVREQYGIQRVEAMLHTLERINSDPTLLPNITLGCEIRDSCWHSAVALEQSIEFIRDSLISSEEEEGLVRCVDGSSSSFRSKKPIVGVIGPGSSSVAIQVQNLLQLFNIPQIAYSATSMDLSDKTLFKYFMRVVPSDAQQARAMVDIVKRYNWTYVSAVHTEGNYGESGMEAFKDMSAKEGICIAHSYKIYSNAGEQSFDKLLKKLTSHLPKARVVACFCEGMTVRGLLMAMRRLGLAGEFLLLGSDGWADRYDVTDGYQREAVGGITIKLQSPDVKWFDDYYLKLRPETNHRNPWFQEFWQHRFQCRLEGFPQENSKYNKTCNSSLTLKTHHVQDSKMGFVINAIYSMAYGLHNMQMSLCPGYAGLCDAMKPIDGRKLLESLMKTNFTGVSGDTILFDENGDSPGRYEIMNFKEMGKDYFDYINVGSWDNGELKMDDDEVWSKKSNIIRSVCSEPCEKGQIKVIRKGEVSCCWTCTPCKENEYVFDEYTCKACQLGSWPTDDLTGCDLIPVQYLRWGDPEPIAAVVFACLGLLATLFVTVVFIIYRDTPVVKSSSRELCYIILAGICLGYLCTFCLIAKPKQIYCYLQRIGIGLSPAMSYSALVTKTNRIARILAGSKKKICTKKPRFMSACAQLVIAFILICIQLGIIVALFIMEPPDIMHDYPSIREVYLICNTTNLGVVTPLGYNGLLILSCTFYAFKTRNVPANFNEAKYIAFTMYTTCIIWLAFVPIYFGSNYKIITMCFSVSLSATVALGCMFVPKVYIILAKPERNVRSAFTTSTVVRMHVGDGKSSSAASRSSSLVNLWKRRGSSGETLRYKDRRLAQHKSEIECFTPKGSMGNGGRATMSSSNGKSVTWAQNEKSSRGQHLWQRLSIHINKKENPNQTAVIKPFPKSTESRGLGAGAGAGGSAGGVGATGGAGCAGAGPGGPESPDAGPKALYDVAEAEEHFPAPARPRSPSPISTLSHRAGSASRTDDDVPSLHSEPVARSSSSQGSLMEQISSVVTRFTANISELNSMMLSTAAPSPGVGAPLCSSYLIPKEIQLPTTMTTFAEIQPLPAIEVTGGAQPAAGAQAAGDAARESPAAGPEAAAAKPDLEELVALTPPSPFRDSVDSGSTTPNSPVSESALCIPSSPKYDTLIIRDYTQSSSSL
A short description of series [3]: Equilibrium solubility of the compound […]. The class given is physicochemical. Put shortly:
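Solubility was measured by a dried-DMSO rapid-throughput method.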

A short description of series [4]: Intrinsic clearance in rat liver microsomes. The class given is ADME, Microsome. The conditions noted are these: read-out: CLH. Put shortly:
(§1)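 Intrinsic clearance was determined in human or rat microsomes and expressed per min per mg protein.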
Background: Liver microsomes are a subcellular fraction often used to study metabolism.

Series [5] is described as follows: Intrinsic clearance in human liver microsomes. The class given is ADME, Microsome. The conditions noted are these: read-out: CLH. An outline of the steps:
as §1

Series [6] has as its target T1, Metabotropic glutamate receptor 5. Description: Binding affinity to human mGluR5 expressed in HEK293 cell membranes expressing GLAST after 1 hr by scintillation counter in absence of MPEP. Put shortly: (§2)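 [3H]AZD9272 equilibrium saturation binding on membranes from human mGluR5-GHEK cells (HEK293 stably expressing glutamate/aspartate transporter), run without MPEP or with 10 or 20 nM MPEP; filtration termination; Kd and Bmax (pmol/mg protein) derived per assay, three separate assays.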
Target sequence in this assay (P41594 whole entry): as above

Series [7] shares this target. The experiment in a line: Binding affinity to human mGluR5 expressed in HEK293 cell membranes expressing GLAST after 1 hr by scintillation counter in presence of 10 nM MPEP. An outline of the steps:
as §2
Target sequence in this assay (P41594 whole entry): as above

The target is the same in series [8]. The experiment in a line: Binding affinity to human mGluR5 expressed in HEK293 cell membranes expressing GLAST after 1 hr by scintillation counter in presence of 20 nM MPEP. An outline of the steps:
as §2
Target sequence in this assay (P41594 whole entry): as above

Another series concerns Brain. The experiment in a line: Drug uptake in Sprague-Dawley rat brain at 10 and 30 nmol/kg, iv administered as infusion after 5 mins by autoradiographic analysis. The conditions noted are these: in vivo. The class given is ADME, organism-based. An outline of the steps:
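Rats were dosed intravenously with [3H]AZD9272 at 10 or 30 nmol/kg. Five minutes later, brains were removed and sectioned sagittally. Radiolabel distribution was assessed by conventional autoradiography.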

In series [9] the target is T1, Metabotropic glutamate receptor 5. The experiment in a line: Binding affinity to human mGluR5 expressed in HEK293 cell membranes expressing GLAST by scintillation counting.
Target sequence in this assay (P41594 whole entry): as above
Series [10] addresses Metabotropic glutamate receptor 5 (Rattus norvegicus, UniProt P31424). Description: Binding affinity to mGluR5 in Sprague-Dawley rat striatum after 60 mins by autoradiographic analysis.

Metabotropic glutamate receptor 5 (Rattus norvegicus, UniProt P31424), sequence (P31424 whole entry): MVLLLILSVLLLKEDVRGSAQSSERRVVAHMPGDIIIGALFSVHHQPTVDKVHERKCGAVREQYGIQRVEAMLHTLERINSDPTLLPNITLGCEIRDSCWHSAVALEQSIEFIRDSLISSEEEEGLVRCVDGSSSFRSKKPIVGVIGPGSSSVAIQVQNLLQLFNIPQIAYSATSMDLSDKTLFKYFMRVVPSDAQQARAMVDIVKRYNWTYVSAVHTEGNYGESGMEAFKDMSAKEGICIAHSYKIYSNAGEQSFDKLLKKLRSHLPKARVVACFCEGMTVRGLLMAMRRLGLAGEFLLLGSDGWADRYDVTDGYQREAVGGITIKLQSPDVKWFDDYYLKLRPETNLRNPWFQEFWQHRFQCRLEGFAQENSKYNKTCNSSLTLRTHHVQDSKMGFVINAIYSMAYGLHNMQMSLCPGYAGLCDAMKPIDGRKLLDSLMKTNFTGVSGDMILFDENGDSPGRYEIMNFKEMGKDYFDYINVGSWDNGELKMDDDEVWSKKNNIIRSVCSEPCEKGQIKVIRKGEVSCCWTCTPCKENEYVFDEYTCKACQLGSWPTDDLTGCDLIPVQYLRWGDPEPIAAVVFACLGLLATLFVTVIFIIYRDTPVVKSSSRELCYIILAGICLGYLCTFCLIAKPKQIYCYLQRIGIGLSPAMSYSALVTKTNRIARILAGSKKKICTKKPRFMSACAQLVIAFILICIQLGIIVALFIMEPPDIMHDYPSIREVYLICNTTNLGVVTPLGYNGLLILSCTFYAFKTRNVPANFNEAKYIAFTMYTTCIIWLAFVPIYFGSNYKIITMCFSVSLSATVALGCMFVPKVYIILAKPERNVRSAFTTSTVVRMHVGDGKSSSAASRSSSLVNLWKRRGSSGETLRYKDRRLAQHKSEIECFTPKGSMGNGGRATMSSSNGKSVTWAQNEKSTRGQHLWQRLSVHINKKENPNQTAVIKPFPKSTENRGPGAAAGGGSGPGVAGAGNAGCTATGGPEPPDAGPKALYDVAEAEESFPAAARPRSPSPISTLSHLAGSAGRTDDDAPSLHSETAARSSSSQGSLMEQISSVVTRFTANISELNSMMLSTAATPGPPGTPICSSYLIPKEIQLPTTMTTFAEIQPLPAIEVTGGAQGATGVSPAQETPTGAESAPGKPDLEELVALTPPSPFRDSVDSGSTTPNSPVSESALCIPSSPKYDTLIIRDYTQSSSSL

As to `Cc1cccc(C#Cc2ccccc2)n1`, the Bmax in [1] worked out at 4.4 pmol. As usually defined, the IC50 is the concentration at which inhibition is half-maximal. As to `Clc1cccc(-c2nc(-c3ccccn3)no2)c1`, the IC50 in series [2] was determined as 116 nM. In the case of `COc1cccc(-c2nc(-c3ccccn3)no2)c1`, the concentration for half-maximal inhibition (IC50) in [2] came to 540 nM. Consider `Fc1cc(F)cc(-c2nc(-c3ccccn3)no2)c1`, for which, in series [2], the 50% inhibitory concentration (IC50) is 154 nM. On to `Clc1ccc(-c2nc(-c3ccccn3)no2)cc1`, for which the IC50 in series [2] was over 10000 nM. Take `N#Cc1cc(F)cc(-c2nc(-c3ccccn3)co2)c1`: in [2], the IC50 was determined as 22 nM. As for `Fc1cccc(-c2nc(-c3ccccn3)no2)c1`, the 50% inhibitory concentration (IC50) in series [2] is 845 nM. For the compound `Clc1ccc(-c2nc(-c3ccccn3)no2)c(Cl)c1`, the IC50 in series [2] was 1700 nM. With `Cc1cccc(-c2nc(-c3ccccn3)no2)c1`, the IC50 in series [2] came to 443 nM.

With `FC(F)(F)Oc1cccc(-c2nc(-c3ccccn3)no2)c1`, the IC50 in series [2] stood at 700 nM. As to `N#Cc1cc(F)cc(-c2ccc(-c3ccccn3)o2)c1`, in series [2], the IC50 was determined as 61 nM. For the compound `N#Cc1cc(F)cc(-c2nc(-c3cnccn3)no2)c1`, the IC50 in series [2] worked out at 4700 nM. What is called solubility is the concentration that dissolves in the medium under given conditions. A higher solubility goes with a readily soluble substance. As for `N#Cc1cc(F)cc(-c2nc(-c3ccccn3)no2)c1`, in [2], the IC50 came to 25 nM. This compound also registered a solubility in series [3] of 78.1 µM (≈ 20.8 µg/mL). Besides, the microsomal CLint in series [4] worked out at 29 µL/min/mg; in series [5], 92 µL/min/mg. With `Brc1cccc(-c2nc(-c3ccccn3)no2)c1`, the concentration for half-maximal inhibition (IC50) in [2] was determined as 118 nM. For the compound `N#Cc1cc(C#N)cc(-c2nc(-c3ccccn3)no2)c1`, the half-maximal inhibitory concentration (IC50) in series [2] came out at 176 nM. For the compound `Clc1ccc(-c2nc(-c3ccccn3)no2)cc1Cl`, the half-maximal inhibitory concentration (IC50) in series [2] was over 10000 nM. Take `N#Cc1cc(F)cc(-c2nc(-c3ncccn3)no2)c1`: the IC50 in series [2] worked out at 1100 nM. Same read-out and setting: with `N#Cc1cc(F)cc(-c2noc(-c3ccccn3)n2)c1` the figure was 23 nM; with `Clc1cc(Cl)cc(-c2nc(-c3ccccn3)no2)c1`, 142 nM; with `Clc1ccccc1-c1nc(-c2ccccn2)no1`, 436 nM. Same read-out and setting: with `NC(=O)c1ccccc1-c1nc(-c2ccccn2)no1` the figure was 3300 nM. A word on the Kd: it is the concentration at which binding is half-saturated. As for `[3H]c1c(F)cc(-c2nc(-c3ccc(F)cn3)no2)cc1C#N`, the dissociation constant Kd amounted to 3.8 nM in series [6]; 5.5 nM in [7]; 7.2 nM in [8]; 2.8 nM in series [9]; 9.4 nM in [10]. Further, in the series on Brain, the Drug uptake result was “Active”. On to `O=[N+]([O-])c1cccc(-c2nc(-c3ccccn3)no2)c1`, for which the IC50 in series [2] was found to be 236 nM. In the case of `Clc1cccc(-c2nc(-c3ccccn3)no2)c1Cl`, in series [2], the IC50 was found to be 274 nM.

In the case of `FC(F)(F)c1cc(-c2nc(-c3ccccn3)no2)cc(C(F)(F)F)c1`, the concentration for half-maximal inhibition (IC50) in series [2] is over 10000 nM.

Source of the values: ChEMBL document CHEMBL2163282, “Discovery and characterization of AZD9272 and AZD6538-Two novel mGluR5 negative allosteric modulators selected for clinical development” (Bioorg Med Chem Lett, 2012).
